APOBEC3G inh: blocks human APOBEC3G single-stranded DNA deamination; Q9HC16; recombinant A3G, ssDNA deamination FAM/TAMRA fluorescence; inhibition, % at 20 µM; 330,000 compounds, 0.28% hits; AID 493012;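 active = inhibition of at least 40% at 20 µM, with no more than 30% in the related APOBEC3A deaminase screen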
Target sequence (Q9HC16 whole entry, looked up): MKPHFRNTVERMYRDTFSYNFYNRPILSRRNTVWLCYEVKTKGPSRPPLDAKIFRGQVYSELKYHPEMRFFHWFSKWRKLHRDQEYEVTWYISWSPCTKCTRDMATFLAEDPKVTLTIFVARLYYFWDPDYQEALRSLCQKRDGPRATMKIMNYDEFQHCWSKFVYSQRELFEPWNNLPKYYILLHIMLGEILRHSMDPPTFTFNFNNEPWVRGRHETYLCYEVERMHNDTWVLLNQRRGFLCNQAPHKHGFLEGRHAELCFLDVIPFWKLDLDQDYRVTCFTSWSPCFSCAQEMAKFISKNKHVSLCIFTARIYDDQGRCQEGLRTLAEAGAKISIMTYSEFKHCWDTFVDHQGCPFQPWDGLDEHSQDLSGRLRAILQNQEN
A3A deaminase: blocks human APOBEC3A ssDNA deamination | recombinant A3A, FAM/TAMRA ssDNA deamination fluorescence | 330,000 compounds, 0.41% hits | inhibition, % at 20 µM | P31941;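 active = at least 40% inhibition at 20 µM here, with at most 30% in a related deaminase screen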
ABHD5 PLIN5 PPI: ABHD5-PLIN5 protein interaction inhibition | Q00G26+Q8WTS1 | Split G. princeps luciferase complementation, luminescence, 4 h | inhibition, % at 4 µM | 360,000 compounds, 0.78% hits;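 active = inhibition above the mean inhibition across every tested compound plus 3 SD, cut at about 22% in these data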
core dimer inh: HCV core protein dimerization inhibition | inhibition, % at 5 µM | 300,000 compounds, 0.33% hits | TR-FRET GST/Flag-core106 dimerization, 1536-well | AID 1899;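 active = inhibition above the mean of all tested compounds plus 3 SD, set per screening campaign, cut at about 45% in these data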
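System – GST-tagged and Flag-tagged HCV core protein residues 1-106 · Repeats – one well for each compound · Technique – TR-FRET 671 and 617 nm emission · Doses – one concentration, 5 µM, in 0.5% DMSO · Times – 4 h, 22.5 °C incubation · Also added – Eu donor and XL665 acceptor anti-tag antibodies · Measure – percent inhibition of core106 dimerization signal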
HCV NS3 hel inh: HCV NS3 helicase inhibition. NS3 helicase DNA unwinding, Cy5 molecular beacon fluorescence. inhibition, % at 10.9 µM. 290,000 compounds, 0.56% hits;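 active = inhibition above the mean of all tested compounds plus 3 SD, set per campaign, cut at about 35% in these data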
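Control set: DMSO versus 110 µM thioflavine S; Material: NS3 helicase fragment of HCV; Measured by: Cy5 fluorescence at 0 and 60 min, beacon hairpin quenching; Read-out basis: percent inhibition from t60/t0 fluorescence ratio; Times: reaction time 60 min, 25 °C; Repeats: single replicate; Compound dosing: single dose, 10.9 µM nominal final, DMSO 0.8% final.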
PRMT1 inh: inhibitors of human PRMT1. 370,000 compounds, 1.3% hits. inhibition, % at 2.79 µM. recombinant PRMT1, activity-based probe fluorescence polarization. Q99873;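 active = inhibition above about 21% made by adding two undisclosed values, limit read from the data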
Target sequence (Q99873 whole entry, looked up): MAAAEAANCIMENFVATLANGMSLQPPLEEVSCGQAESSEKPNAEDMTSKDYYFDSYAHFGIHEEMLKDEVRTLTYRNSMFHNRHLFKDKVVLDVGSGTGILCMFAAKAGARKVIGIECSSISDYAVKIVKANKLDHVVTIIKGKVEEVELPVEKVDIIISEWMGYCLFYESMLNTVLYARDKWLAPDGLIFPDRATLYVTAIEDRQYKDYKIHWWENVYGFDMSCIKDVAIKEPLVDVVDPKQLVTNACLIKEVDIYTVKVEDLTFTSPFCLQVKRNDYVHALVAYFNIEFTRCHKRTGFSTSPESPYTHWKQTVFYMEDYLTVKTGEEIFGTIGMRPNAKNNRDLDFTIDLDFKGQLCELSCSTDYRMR
APOBEC3A confirm: confirmation of human APOBEC3A DNA deaminase inhibitors; 1,400 compounds, 63% hits; recombinant A3A, ssDNA deaminase UDG fluorescence assay; AID 493151; inhibition, % at 20 µM; shares compounds with A3A deaminase;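 active = inhibition reaching a set limit, 80% of the first screen's cutoff, at 20 µM in any replicate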
UDG A3A counter: counter-screen for APOBEC3A inhibitors: UDG | shares compounds with A3A deaminase | UDG counterscreen, FAM/TAMRA uracil oligo fluorescence | inhibition, % at 20 µM | 1,000 tested, under 10 active; call rule not given here
Large screens that a line does not name were inactive (follow-up assays come after a bar, where shown). Hits are enriched below; roughly 2.9% of the tested compounds scored in any of these assays.

CCC(C)Sc1nnc(Cc2cc(=O)[nH]c(=O)[nH]2)n1-c1ccc(OC)cc1 (stereo not drawn)	A3A deaminase 63 | APOBEC3A confirm inactive | UDG A3A counter inactive
Cc1cccc(C)c1OCc1cc(C(=O)N2CCN(c3ccccc3)CC2C)no1 (stereo not drawn)	none
COc1ccc2nc(NC(=O)Cn3cnc4ccccc4c3=O)sc2c1	A3A deaminase 43 | APOBEC3A confirm inactive
Clc1ccc(-c2cc(-c3ccccc3)on2)cc1	A3A deaminase 95 (no result: HCV NS3 hel inh) | APOBEC3A confirm inactive | UDG A3A counter inactive
Cc1[nH]c(=O)c(C#N)c(C)c1CCC(=O)NCc1ccc(Cl)cc1	A3A deaminase 71 | APOBEC3A confirm inactive | UDG A3A counter inactive
O=C(NC1CCCC1)c1nc(-c2ccco2)oc1-c1ccccc1	none (no result: APOBEC3G inh, A3A deaminase, core dimer inh, HCV NS3 hel inh)
N#C/C(=C\c1ccc(-c2ccc([N+](=O)[O-])cc2Br)o1)C(=O)N1CCN(c2ccccc2)CC1	A3A deaminase 47.8 | APOBEC3A confirm inactive
Cn1c(CC(=O)Nc2ccccc2F)nnc1SCC(=O)N1CCOCC1	A3A deaminase 40 | APOBEC3A confirm inactive
C[n+]1ccccc1/C=C/c1ccc(F)c(F)c1	A3A deaminase 53 | APOBEC3A confirm 55
CCOC(=O)[C@@]12CN(C(=O)OC(C)(C)C)CC=C1N(Cc1ccc(OC)cc1)C(=O)[C@H]2CC(=O)NCCCCc1ccccc1	none (no result: APOBEC3G inh, A3A deaminase, ABHD5 PLIN5 PPI, core dimer inh, HCV NS3 hel inh)
C[n+]1ccccc1/C=C/c1ccc([N+](=O)[O-])cc1	A3A deaminase 57 | APOBEC3A confirm 62
Cc1nc(NCCCN2CCOCC2)c2cnn(-c3ccccc3)c2n1	none (no result: APOBEC3G inh, A3A deaminase, core dimer inh, HCV NS3 hel inh)
COc1ccc(NC(=O)Cc2coc3cc(C)c(C(C)C)cc23)cc1S(=O)(=O)N1CCOCC1	A3A deaminase 49 | APOBEC3A confirm inactive
COC(=O)Cc1ccc(OC(=O)c2cccc(S(=O)(=O)N3CCN(C)CC3)c2)cc1	none (no result: HCV NS3 hel inh)
C[n+]1ccccc1/C=C/c1ccc(C#N)cc1	none (no result: APOBEC3G inh, A3A deaminase)
O=C1NC(=O)/C(=C/c2ccc(-c3cc(C(=O)O)ccc3Cl)o2)S1	none
CCCCOc1ccc(C(=O)N(CC)CC(=O)NCc2cccs2)cc1	none
O=C(C[n+]1cc(Br)cc2ccccc21)c1ccc(Br)cc1	none
CC[n+]1c(/C=C/N(C)c2ccccc2)n(-c2ccccc2)c2ccc(-c3nc4ccccc4s3)cc21	A3A deaminase 60.7, ABHD5 PLIN5 PPI 36.4 (no result: PRMT1 inh) | APOBEC3A confirm 47.9
CSc1ccc(C2Nc3cccc4cccc(c34)N2)cc1	none
CC(C)(C)c1ccc(NC(=O)c2ccc3c(c2)S(=O)(=O)c2ccccc2C3=O)cc1	A3A deaminase 44 (no result: HCV NS3 hel inh) | APOBEC3A confirm inactive | UDG A3A counter inactive
c1cc[n+](CCC[n+]2ccccc2)cc1	A3A deaminase 71 | APOBEC3A confirm 88 | UDG A3A counter inactive
CN(Cc1ccccc1)C1=CC(=[N+]2CCCCC2)CC(C)(C)C1	A3A deaminase 67.6 | APOBEC3A confirm 72.6 | UDG A3A counter inactive
Cc1ccc(N=Cc2nc(-c3ccc(C)cc3)oc2O)cc1	none (no result: APOBEC3G inh, A3A deaminase, core dimer inh)
C[C@H]1CN([C@@H](C)CO)C(=O)c2cc(C#CCC3CCCC3)cnc2O[C@@H]1CN(C)C(=O)CC1CC1	none (no result: APOBEC3G inh, A3A deaminase, core dimer inh, HCV NS3 hel inh)
O=S(=O)(O)c1cc(O)c2c(O)c(N=Nc3cc(Cl)ccc3O)c(S(=O)(=O)O)cc2c1	A3A deaminase 91.5, ABHD5 PLIN5 PPI 24.5 (no result: PRMT1 inh) | APOBEC3A confirm 90.0 | UDG A3A counter inactive
Cc1nc2ccc(NC(=O)c3cc(Cl)ccn3)cc2s1	A3A deaminase 49 | APOBEC3A confirm inactive | UDG A3A counter inactive
COc1cccc(N2CCN(CC(=O)NC(=O)NCc3ccco3)CC2)c1	A3A deaminase 47 | APOBEC3A confirm 27 | UDG A3A counter inactive
CC(=O)c1ccc(S(=O)(=O)Nc2cccc(-n3cnnn3)c2)cc1	A3A deaminase 43 | APOBEC3A confirm inactive
Cc1cc2c(=O)n(Cc3ccco3)c(SCC(=O)N3CCCc4ccccc43)nc2s1	none
CCN(CC(=O)Nc1ccc(OC)cc1)C(=O)c1cc(-c2cccs2)nn1-c1ccccc1	A3A deaminase 78 (no result: HCV NS3 hel inh) | APOBEC3A confirm inactive | UDG A3A counter inactive
CCC1=[N+](C)CCn2c(C)ccc21	A3A deaminase 64.0 | APOBEC3A confirm 76.1 | UDG A3A counter inactive
COC(Cn1cc(C)c(=O)[nH]c1=O)OC	none
CC1(C)Cc2c(c(-c3ccccc3)[nH]c(=O)c2C#N)CS1	none
COc1ccccc1-c1noc(CCC(=O)NC2CCCC2)n1	A3A deaminase 44.7 | APOBEC3A confirm inactive | UDG A3A counter inactive
O=C1c2cccc3cc([N+](=O)[O-])cc(c23)C(=O)N1CCN1CCCC1	A3A deaminase 41.2 (no result: core dimer inh) | APOBEC3A confirm inactive
O=C(Nc1ccc(-c2ccccc2)cc1)c1ccco1	A3A deaminase 42 | APOBEC3A confirm inactive
O=C1CN(c2ccccc2)C(=S)N1C(=O)c1ccccc1	none
C[n+]1ccccc1/C=C/c1ccc2ncccc2c1	A3A deaminase 75 (no result: core dimer inh) | APOBEC3A confirm 75 | UDG A3A counter inactive
CC(C)c1cc(C(=O)NCc2ccc(F)cc2)c(N)s1	none (no result: APOBEC3G inh, A3A deaminase, core dimer inh, HCV NS3 hel inh)
O=C(O)c1ccccc1CC(CCc1ccccc1)C(=O)O (stereo not drawn)	none (no result: APOBEC3G inh, A3A deaminase, core dimer inh, HCV NS3 hel inh)
Cc1ccc2nc(C)cc(C(=O)OCC(=O)c3ccc(Cl)c([N+](=O)[O-])c3)c2c1	none
COc1cccc(OC)c1C(=O)Nc1cccc2c1CCCC2	A3A deaminase 55 | APOBEC3A confirm inactive | UDG A3A counter inactive
COCCn1c(C)cc(C2=NNC(=Nc3ccccc3)SC2)c1C	none
CSc1nnc(CCNS(=O)(=O)c2ccccc2Br)n1C	none
Cc1cccc(NC(=O)CSCC(=O)Nc2cc(Cl)ccc2N2CCN(C)CC2)c1	A3A deaminase 50.9 | APOBEC3A confirm inactive
C=CCC1NS(=O)(=O)O[C@H](CCCC)[C@@H]1O (stereo partly drawn)	none
O=C(O)c1cc(-c2cc3ccccc3o2)nn1-c1ccccc1	none
O=c1[nH]c(C2C3CC4CC(C3)CC2C4)nc2ccccc12 (stereo not drawn)	A3A deaminase 49 | APOBEC3A confirm inactive | UDG A3A counter inactive
CCN1CCN(S(=O)(=O)c2ccc(Cl)c(C(=O)N(C)C(c3ccccc3)c3ccccc3)c2)CC1	A3A deaminase 57 (no result: HCV NS3 hel inh) | APOBEC3A confirm 64 | UDG A3A counter inactive

Screening data: PubChem, several laboratories
